# Measured values collected from several papers.
# Each line is one published result; the experiments were not run side by side.
# Matrix: plasma
SMILES,host,route,dose,notes,Cmax
C#Cc1cccc(Nc2ncnc3cc(OCCOC)c(OCCOC)cc23)c1,human,oral,100 mg,patients,1.82 µM
Nc1cc(C(F)(F)F)c(-c2cc(N3CCOCC3)nc(N3CCOCC3)n2)cn1,human,oral,100 mg/day,patients,1080 ng/mL
Cn1cc(-c2ccc(S(=O)(=O)[C@@H]3C[C@@H](C(=O)NC4(C#N)CC4)N(C(=O)C4(C(F)(F)F)CC4)C3)c(C(F)(F)F)c2)cn1,human,oral,3 mg,"single dose, fasted, healthy volunteers",20.8 ng/mL
CC(C)(O)c1ccccc1-c1ccc2[nH]c(/C=C/c3ccc(C(F)(F)F)cc3)nc2c1,male human,oral,50 mg,"single dose, fasted, healthy volunteers",160 ng/mL
CO[C@H]1CC[C@H](N2C(=O)CNc3ncc(-c4ccc(C(C)(C)O)nc4)nc32)CC1,human,oral,30 mg,patients,188 ng/mL
COc1cc(C(=O)NC2CCN(C)CC2)c(F)cc1Nc1ncc(C(F)(F)F)c(Oc2cccc3c2C(=O)N(C)C3)n1,human,oral,300 mg,"multiple doses, once daily, steady state, patients",5.06 µM
CC(C)(C(=O)N1CCOc2c(C#N)cncc2C1)C(F)F,human,oral,40 mg,"single dose, fasted, healthy volunteers",555 ng/mL
COc1ccc([C@@H]2CN(C(=O)[C@@H](O)CO)C[C@@]2(C)[C@@H](C)O)cc1OC1CN(c2ccc(C)cn2)C1,human,oral,1.5 mg,"single dose, healthy volunteers",76.5 ng/mL
CS(=O)(=O)CCNCc1ccc(-c2ccc3ncnc(Nc4ccc(OCc5cccc(F)c5)c(Cl)c4)c3c2)o1,human,oral,900 mg,"multiple doses, twice daily, steady state, patients",3570 ng/mL
NS(=O)(=O)NCCNc1nonc1C(=NO)Nc1ccc(F)c(Br)c1,human,oral,500 mg,"multiple doses, twice daily, steady state, patients",4.82 µM
COCCOc1cnc2ccn([C@H](C)c3nnc4c(F)cc(-c5cnn(C)c5)cn34)c(=O)c2c1,human,oral,25 mg,"multiple doses, once daily, patients",600 ng/mL
CCc1nc2c(C)cc(N3CCN(CC(=O)N4CC(O)C4)CC3)cn2c1N(C)c1nc(-c2ccc(F)cc2)c(C#N)s1,human,oral,1000 mg,"single dose, fed, healthy volunteers",11800 ng/mL
CCn1c(=O)c(-c2cc(NC(=O)Nc3ccccc3)c(F)cc2Br)cc2cnc(NC)cc21,human,oral,20 mg,"single dose, patients",109 ng/mL
O=C(O)C[C@H](O)C[C@H](O)/C=C/c1c(C2CC2)nc2ccccc2c1-c1ccc(F)cc1,human,oral,2 mg,"single dose, fed, healthy volunteers, tablet",46.5 ng/mL
O=C(Nc1c(Cl)cncc1Cl)c1ccc(OC(F)F)c(OCC2CC2)c1,human,oral,0.25 mg,"single dose, fasted",6.4 ng/mL
CC(C)n1cc(C#N)c2cc(-n3cc(C(=O)O)cn3)ccc21,human,oral,50 mg,"single dose, fasted, healthy volunteers",1440 ng/mL
CO[C@@H]1[C@H](OC(=O)N2CC(CCN3CCOCC3)C2)CC[C@]2(CO2)[C@H]1[C@@]1(C)O[C@@H]1CC=C(C)C,human,subcutaneous,4.8 mg,"single dose, healthy volunteers",18.7 ng/mL
CCCCC1=NC2(CCCC2)C(=O)N1Cc1ccc(-c2ccccc2S(=O)(=O)Nc2noc(C)c2C)c(COCC)c1,human,oral,800 mg,"single dose, fasted, healthy volunteers",7650 ng/mL
COc1cc2c(Nc3ccc(Br)cc3F)ncnc2cc1OCC1CCN(C)CC1,human,oral,65 mg/m²,"multiple doses, once daily, steady state, patients",868 ng/mL
N#CN1C[C@H](n2nc(-c3ccc(Oc4ccc(Cl)cn4)cc3)c(C(N)=O)c2N)CCC12CC2,human,oral,600 mg,"single dose, fasted",1120 ng/mL
